“And” between values parts separate entries of the source, which are not always exact repeats. Identical values can stand only once.
What was measured:
PC-3 = experiment: Cytotoxicity against apoptotic-sensitive human PC3 cells assessed as growth inhibition after 72 hrs by MTT-based colorimetric assay; assay type: functional, cell-based
How it was run: (§1)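 MTT colorimetric assay, 72 h exposure to the fumarate salt. Read-out is reduction of MTT to formazan by living cells. IC50 is the concentration that reduces the whole cell population by 50%. Six replicates per condition. Where compounds were not tested on every line, apoptosis-sensitive lines were PC3, MCF-7, LoVo and B16F10, and apoptosis-resistant lines were U373, T98G, A549 and SK-MEL-28.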

MCF7 = experiment: Cytotoxicity against apoptotic-sensitive human MCF7 cells assessed as growth inhibition after 72 hrs by MTT-based colorimetric assay; assay type: functional, cell-based; how it was run: as §1
LoVo = experiment: Cytotoxicity against apoptotic-sensitive human LoVo cells assessed as growth inhibition after 72 hrs by MTT-based colorimetric assay; assay type: functional, cell-based; how it was run: as §1
SK-MEL-28 = experiment: Cytotoxicity against apoptotic-resistant human SK-MEL-28 cells assessed as growth inhibition after 72 hrs by MTT-based colorimetric assay; assay type: functional, cell-based; how it was run: as §1
A549 = experiment: Cytotoxicity against apoptotic-resistant human A549 cells assessed as growth inhibition after 72 hrs by MTT-based colorimetric assay; assay type: functional, cell-based; how it was run: as §1
T98G = experiment: Cytotoxicity against apoptotic-resistant human T98G cells assessed as growth inhibition after 72 hrs by MTT-based colorimetric assay; assay type: functional, cell-based; how it was run: as §1
[1] = Cytotoxicity against apoptotic-resistant human U373 cells assessed as growth inhibition after 72 hrs by MTT-based colorimetric assay; assay type: functional, cell-based, U-373MG ATCC; how it was run: as §1
B16-F10 = experiment: Cytotoxicity against apoptotic-sensitive mouse B16F10 cells assessed as growth inhibition after 72 hrs by MTT-based colorimetric assay; assay type: functional, cell-based; conditions: B16-F10, 72 h; how it was run: as §1

Structure (SMILES)	IC50 (PC-3; Homo sapiens, PC-3, 72 h) [µM]	IC50 (MCF7; Homo sapiens, MCF7, 72 h) [µM]	IC50 (LoVo; Homo sapiens, LoVo, 72 h) [µM]	IC50 (SK-MEL-28; Homo sapiens, SK-MEL-28, 72 h) [µM]	IC50 (A549; Homo sapiens, A549, 72 h) [µM]	IC50 (T98G; Homo sapiens, T98G, 72 h) [µM]	IC50 ([1]; Homo sapiens, U373 MG, 72 h) [µM]	IC50 (B16-F10) [µM]	IC50 (PC-3; pc-3)	IC50 (MCF7; mcf7)	IC50 (LoVo; lovo)	IC50 (SK-MEL-28; sk-mel-28)	IC50 (A549; a549)	IC50 (T98G; t98g)	IC50 ([1]; u-373mg atcc) [µM]
C=CCCCCOc1ccc(OC)cc1-c1cnc(OCCC=C)n1C	43	37	33	62	43	74	67								
C=CCCCCOc1ncc(-c2cccc(OC)c2OC)n1C	36	28	11	27	43	35		27							
C=CCCCCOc1ccc(C)cc1-c1cnc(OCCC=C)n1C	59	53	41	83	59	94	33								
Cn1c2cnc1NC(=O)CCCCCCCCCOc1ccccc1-2	61	61	33	59	43	64	38								
Cn1c2cnc1OCCCCCCCCCCOc1ccccc1-2	31	24	33	31	48	41	31								
C=CCCCCOc1ncc(-c2ccc(Cl)cc2OC)n1C	36	37	35	50	47	67		43							
CCCCCCOc1ncc(-c2ccccc2OC)n1C	33	27	27	43	37	58		38							
C=CCCCCOc1ccccc1-c1cnc(S(=O)(=O)c2ccccc2)n1C	33	25	27	38	38	71	63								
C=CCCCCOc1cc2ccccc2cc1-c1cnc(OCCC=C)n1C	14	25	25	25	21	32	27								
COc1ccc2c(c1)-c1cnc(n1C)OCCCCCCCCO2	40	32	34	57	40	68	63								
C=CCCCCOc1cc(F)ccc1-c1cnc(OCCC=C)n1C	64	59	45	83	74	> 100	> 100								
C=CCCCCCOc1ncc(-c2ccccc2OCCCCC=C)n1C	70	63	32	79	62	63	76								
Cn1c2cnc1OCCCCCCCCOc1cc(F)ccc1-2	46	35	32	58	43	69	70								
Cn1c2cnc1OCCCCCCCCCCOc1cc3ccccc3cc1-2	25	24	28	33	20	22	29								
C=CCCOc1ncc(-c2ccccc2OC)n1C	25	27	24	21	22	39	16								
C=CCCCCOc1ccccc1-c1cnc(OCCCC=C)n1C	28	7	4	19	3	3	5								

Structure (SMILES)	IC50 (PC-3; Homo sapiens, PC-3, 72 h) [µM]	IC50 (MCF7; Homo sapiens, MCF7, 72 h) [µM]	IC50 (LoVo; Homo sapiens, LoVo, 72 h) [µM]	IC50 (SK-MEL-28; Homo sapiens, SK-MEL-28, 72 h) [µM]	IC50 (A549; Homo sapiens, A549, 72 h) [µM]	IC50 (T98G; Homo sapiens, T98G, 72 h) [µM]	IC50 ([1]; Homo sapiens, U373 MG, 72 h) [µM]	IC50 (B16-F10) [µM]	IC50 (PC-3; pc-3)	IC50 (MCF7; mcf7)	IC50 (LoVo; lovo)	IC50 (SK-MEL-28; sk-mel-28)	IC50 (A549; a549)	IC50 (T98G; t98g)	IC50 ([1]; u-373mg atcc) [µM]
C=CCCCCOc1ccc(F)cc1-c1cnc(OCCC=C)n1C	52	43	38	82	61	87	73								
C=CCCCCOc1ccccc1-c1cnc(OC)n1C	86	98	47	85	80	> 100	> 100								
Cn1c2cnc1OCCCCCCCCOc1ccccc1-2 (single isomer, unassigned; atropisomer)									49 µM and 57 µM	44 µM and 43 µM	37 µM and 63 µM	64 µM and 66 µM	59 µM and 54 µM	75 µM and 92 µM	71
Cn1c2cnc1OCCCCCCCCOc1ccc(F)cc1-2	52	52	43	72	58	77	73								
COc1ccccc1-c1cnc(OC)n1C	> 100	> 100	73	> 100	> 100	> 100	> 100								
C=CCCCCOc1ncc(-c2ccccc2OC)n1C	24	5	4	13	5	5	9								
Cn1c2cnc1OCCCCCCCCCCCOc1ccccc1-2	36	41	32	47	36	56	48								
Cn1c2cnc1OCCCCCCCCCOc1ccccc1-2	61	71	34	72	69	74	78								
C=CCCCCOc1cc2ccccc2cc1-c1cnc(OCCCCC=C)n1C	38	37	25	59	16	40	33								
Cn1c(-c2ccccc2O)cnc1S(=O)(=O)c1ccccc1	> 100	> 100	56	> 100	> 100	> 100	> 100								
C=CCCOc1ccccc1-c1cnc(S(=O)(=O)c2ccccc2)n1C	42	67	32	60	73	> 100	> 100								
C=CCCCCOc1ccccc1-c1cnc(OCCC=C)n1C	19	8	12	17	9	29	33								
Cc1ccc2c(c1)-c1cnc(n1C)OCCCCCCCCO2	36	34	34	55	41	63	57								
C=CCCCCOc1ccccc1-c1cnc(OCCOCC=C)n1C	36	32	26	59	34	65	60								
Cn1c2cnc1OCCCCCCCCOc1cc3ccccc3cc1-2	25	19	16	23	26	32	24								
C=CCCCCOc1ccccc1-c1cnc(NC(=O)CCCC=C)n1C	11	22	10	7	8	22	7								

From ChEMBL document CHEMBL3091366, “New 5-Aryl-1H-imidazoles display in vitro antitumor activity against apoptosis-resistant cancer models, including melanomas, through mitochondrial targeting” (J Med Chem, 2013)
